Data set [1] can be described thus: Chemical stability at pH 1.4 and 37 °C, monitored by HPLC. The class given is physicochemical. To be noted: for t1/2 of hydrolysis at pH 1.4: pH 1.4, 37 °C, KCl/HCl buffer.
The test system of data set [2] is rabbit IOP. To be noted: topically applied to New Zealand white rabbits; cited from earlier work.
A short description of data set [3]: Stability in human blood serum at 37 °C. The class given is in vitro ADME.
Data set [4] addresses calf intestine alkaline phosphatase (Bos taurus, UniProt P19111). The data set is described as follows: Hydrolysis by alkaline phosphatase. To be noted: for degradation by alkaline phosphatase after 3 h: 0.2 mg analogue/77.5 μL, 12.5 units of AP, 37 °C; for resistance to hydrolysis by alkaline phosphatase: over 30 min at 37 °C.
For data set [5] the following is noted: pH 1.4, 37 °C; cited from earlier work.
Another data set relates to P2Y1R. To be noted: read-out: EC50 at P2Y1R; cited from earlier work.
For data set [6], the system named is rabbit IOP. The data set is described as follows: IOP measurements in normotensive rabbits. The class given is in vivo, New Zealand white rabbits. An outline of the steps:
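Male New Zealand white rabbits (2.5 ± 0.5 kg) on a 12 h/12 h light/dark cycle. Test compound was applied unilaterally to the cornea at 100 μM in 10 μL, with 0.9% saline vehicle in the contralateral eye. Design was blinded, with two baseline readings by rebound tonometer and follow-up to 8 h. Dose–response used 1 nM–100 μM, taking the maximal response per dose. […] Mean-time effect was the time from 50% maximal IOP decrease to 50% recovery. Mean ± SEM of 8–10 experiments.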

In a further data set the target is turkey P2Y1 receptor (Meleagris gallopavo, UniProt P49652). The class given is cell-based. To be noted: replacement of nonbridging oxygen with BH3.
A short description of data set [7]: pKa and ionization of the terminal phosphate/phosphonate. The class given is physicochemical. To be noted: pH 7.4, terminal phosphate/phosphonate.
The conditions of data set [8]: cited from earlier work.
[9] abbreviates: human blood serum/RPMI-1640, 37 °C.

Read-outs that look alike come from different tables or passages of the source.

Sequence of calf intestine alkaline phosphatase (P19111 20-533): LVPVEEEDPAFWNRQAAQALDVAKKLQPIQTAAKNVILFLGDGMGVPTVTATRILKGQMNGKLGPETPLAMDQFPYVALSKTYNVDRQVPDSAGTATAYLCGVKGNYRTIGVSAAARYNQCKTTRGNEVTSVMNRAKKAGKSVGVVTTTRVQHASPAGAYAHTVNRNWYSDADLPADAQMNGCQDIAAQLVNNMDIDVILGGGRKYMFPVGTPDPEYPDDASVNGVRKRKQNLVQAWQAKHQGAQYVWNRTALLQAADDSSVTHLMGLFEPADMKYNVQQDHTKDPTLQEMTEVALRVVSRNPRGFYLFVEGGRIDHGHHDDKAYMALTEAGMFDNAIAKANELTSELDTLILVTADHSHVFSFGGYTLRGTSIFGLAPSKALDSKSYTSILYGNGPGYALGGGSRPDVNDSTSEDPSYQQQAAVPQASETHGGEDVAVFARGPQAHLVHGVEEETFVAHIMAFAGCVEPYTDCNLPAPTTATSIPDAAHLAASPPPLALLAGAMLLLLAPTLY
Sequence of turkey P2Y1 receptor (P49652 whole entry): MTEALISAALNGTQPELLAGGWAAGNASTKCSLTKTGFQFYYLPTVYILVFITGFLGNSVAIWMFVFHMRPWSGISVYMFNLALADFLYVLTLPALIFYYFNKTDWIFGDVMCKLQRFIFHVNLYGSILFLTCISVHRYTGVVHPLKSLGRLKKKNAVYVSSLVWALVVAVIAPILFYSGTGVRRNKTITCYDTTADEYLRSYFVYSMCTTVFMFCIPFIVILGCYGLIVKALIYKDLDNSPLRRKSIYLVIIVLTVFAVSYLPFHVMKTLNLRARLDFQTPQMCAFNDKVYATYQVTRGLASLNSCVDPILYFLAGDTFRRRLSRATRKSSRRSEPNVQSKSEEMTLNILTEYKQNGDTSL

On to `CSc1nc(N)c2ncn([C@@H]3O[C@H](COP(=O)(O)C(F)(F)P(=O)(O)O)[C@@H](O)[C@H]3O)c2n1` [analogue 13, 2-MeS-adenosine-5′-O-diphosphate-α,β-difluoromethylene], for which the “starting material remaining at pH 1.4” value in data set [1] (pH 1.4, after 30 days) came out at 61%. On to `Nc1ncnc2c1ncn2[C@@H]1O[C@H](COP(=O)(O)OP(=O)(O)OP(=O)(O)OC[C@@H]2O[C@H](n3cnc4c(N)ncnc43)[C@@H](O)[C@H]2O)[C@@H](O)[C@H]1O` [Ap3A, diadenosine triphosphate], for which the “effect on IOP (increase or reduction)” value in the data set on rabbit IOP [2] was “increase IOP”. On to `CSc1nc(N)c2ncn([C@@H]3O[C@H](COP(=O)(O)OP(=O)(O)O)[C@@H](O)[C@H]3O)c2n1` [analogue 7, 2-MeS-ADP], for which the half-life (as a rule, the time in which the quantity being followed falls by half) at 0.248 mM in [3] (human, human blood serum diluted with RPMI-1640 medium) is 23.5 h. The “degradation by alkaline phosphatase after 3 h” value in data set [4] is on record as 87%.

With `BP(=O)(OC[C@H]1O[C@@H](n2cnc3c(N)nc(SC)nc32)[C@H](O)[C@@H]1O)OP(=O)(O)CP(=O)(O)O` (stereo partly drawn) [analogue 3, 2-MeS-α-B,β,γ-CH2-ATP], the “t1/2 of hydrolysis at pH 1.4” value in data set [5] is listed as 14.5 h. Take `Nc1ncnc2c1ncn2[C@@H]1O[C@H](COP(=O)(O)OP(=O)(O)OP(=O)(O)OP(=O)(O)O)[C@@H](O)[C@H]1O` [Ap4, adenosine tetraphosphate]: the “effect on IOP (increase or reduction)” value in the data set with rabbit IOP [2] is given as “reduced”. For the molecule `CSc1nc(N)c2ncn([C@@H]3O[C@H](COP(=O)(O)C(Cl)(Cl)P(=O)(O)O)[C@@H](O)[C@H]3O)c2n1` [analogue 14, 2-MeS-Rα,β-dichloromethylene-ADP], in data set [1] (pH 1.4, after 6 days), the “hydrolysis of the starting material at pH 1.4” value is 15%. In data set [3] (setting [9]), the “degradation in human blood serum over 24 h” value is “completely resistant”. For `Nc1ncnc2c1ncn2[C@@H]1O[C@H](COP(=O)(O)OP(=O)(O)O)[C@@H](O)[C@H]1O` [ADP], the “half-life in human blood serum” value in data set [3] (setting [9]) is on record as 1.4 h. Also, in data set [4], the “degradation by alkaline phosphatase after 3 h” value is “completely degraded”.

Take `BP(=O)(OCC1OC(n2cnc3c(N)nc(SC)nc32)C(O)C1O)OP(=O)(O)C(F)(F)P(=O)(O)O` (stereo not drawn) [analogue 10, α-borano-β,γ-CF2-2-MeS-ATP]: the “resistance to hydrolysis by alkaline phosphatase” value in [4] is recorded as “completely resistant”.

With `Nc1ncnc2c1ncn2[C@@H]1O[C@H](COP(=O)(O)OP(=O)(O)OP(=O)(O)OP(=O)(O)OP(=O)(O)OC[C@H]2O[C@@H](n3cnc4c(N)ncnc43)[C@H](O)[C@@H]2O)[C@@H](O)[C@H]1O` [Ap5A, diadenosine pentaphosphate], the “effect on IOP (increase or reduction)” value in the data set on rabbit IOP [2] is on record as “increase IOP”.

Consider `BP(=O)(OCC1OC(n2cnc3c(N)nc(SC)nc32)C(O)C1O)OP(=O)(O)C(Cl)(Cl)P(=O)(O)O` (stereo not drawn) [analogue 12, α-borano-β,γ-CCl2-2-MeS-ATP], for which the “resistance to hydrolysis by alkaline phosphatase” value in data set [4] is “completely resistant”. As to `BP(=O)(OC[C@H]1O[C@@H](n2cnc3c(N)nc(SC)nc32)[C@H](O)[C@@H]1O)OP(=O)(O)CP(=O)(O)O` (stereo partly drawn) [analogue 3B], in the data set on P2Y1R, the 50% effective concentration (EC50) (commonly the concentration that produces a half-maximal response) is 17200 nM.

Consider α-B,β,γ-CH2-ATP [analogue 2], for which the “t1/2 of hydrolysis at pH 1.4” value in [5] is 19 h. Consider `CSc1nc(N)c2ncn([C@@H]3O[C@H](COP(=O)(O)OP(=O)(O)C(Cl)(Cl)P(=O)(O)O)[C@@H](O)[C@H]3O)c2n1` [analogue 9, β,γ-CCl2-2-MeS-ATP], for which the “t1/2 of hydrolysis at pH 1.4” value in [1] was determined as 65 h. The “degradation in human blood serum over 24 h” value in [3] (setting [9]) came to 15%. The “duration of the reduction in IOP (mean-time effect)” value (“duration of the reduction in IOP” below) in the data set on rabbit IOP [6] (100 μM, 10 μL) was determined as 4.5 h. For the molecule “2-MeS-α-borano-ATP (A-isomer) [analogue 4A]”, in the data set with P2Y1R, the half-maximal effective concentration (EC50) was 2.6 nM. As to `BP(=O)(OC[C@H]1O[C@@H](n2cnc3c(N)nc(SC)nc32)[C@H](O)[C@@H]1O)OP(=O)(O)C(F)(F)P(=O)(O)O` (stereo partly drawn) [analogue 10B, 2-MeS-adenosine-5′-O-(α-boranotriphosphate)-β,γ-CF2], the “fold reduction in P2Y1R activity vs analogue 8” value at turkey P2Y1 receptor stood at 3 fold. Also, the “t1/2 of hydrolysis at pH 1.4” value in [1] was ~8 h. For `Nc1ncnc2c1ncn2[C@@H]1O[C@H](COP(=O)(O)OP(=O)(O)OP(=O)(O)OP(=O)(O)OC[C@H]2O[C@@H](n3cnc4c(N)ncnc43)[C@H](O)[C@@H]2O)[C@@H](O)[C@H]1O` [Ap4A, diadenosine tetraphosphate], the “effect on IOP (increase or reduction)” value with rabbit IOP [2] is listed as “reduced”. On to `CC(C)OC(=O)CCC/C=C\C[C@@H]1[C@@H](CC[C@@H](O)CCc2ccccc2)[C@H](O)C[C@@H]1O` [latanoprost], for which the “duration of the reduction in IOP” value in the data set with rabbit IOP [6] (commercial drug, 0.005%, 40 μL) is listed as 5.5 h. With `CSc1nc(N)c2ncn([C@@H]3O[C@H](COP(=O)(O)OP(=O)(O)CP(=O)(O)O)[C@@H](O)[C@H]3O)c2n1` [analogue 1, 2-MeS-β,γ-CH2-ATP], the “duration of the reduction in IOP” value in the data set on rabbit IOP [6] (100 μM, 10 μL) is reported as 3.5 h. In addition, the “fraction ionized at physiological pH” value in data set [7] is 9%. Besides, in the data set on P2Y1R, the concentration for a half-maximal effect (EC50) was 80 nM. Further, the “t1/2 in human blood serum” value in [8] was 12.1 h.

The values above are taken from paper PMC4358770 (Journal of medicinal chemistry, 2010).
